Assay outcomes: PubChem, Johns Hopkins Ion Channel Center
TRPC4 potent: allosteric potentiators of mouse TRPC4 channel. HEK293 TRPC4beta/mu-opioid, DAMGO EC20, Fluo-4 Ca2+ flux; stronger effect = higher value. hit rate 0.42% among 310,000. Q9QUQ5. B-score at 10 µM;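 active = B-score of calcium response area above 5 SD of library B-scores, with initial fluorescence ratio within 5 SD of library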
TRPC6 inhibitor: inhibitors of mouse TRPC6 channel; hit rate 1.1% among 310,000; HEK293-TRPC6, membrane potential dye, ACh-evoked depolarization; stronger effect = lower value; B-score at 10 µM; Q61143;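 active = B-score under library mean minus 3 SD, initial fluorescence not abnormally high, positive integrated signal ratio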;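 note: B-score derived from integrated fluorescence ratio over the kinetic read; more negative B-score means stronger inhibition of depolarization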
Target sequence (Q61143 whole entry, looked up): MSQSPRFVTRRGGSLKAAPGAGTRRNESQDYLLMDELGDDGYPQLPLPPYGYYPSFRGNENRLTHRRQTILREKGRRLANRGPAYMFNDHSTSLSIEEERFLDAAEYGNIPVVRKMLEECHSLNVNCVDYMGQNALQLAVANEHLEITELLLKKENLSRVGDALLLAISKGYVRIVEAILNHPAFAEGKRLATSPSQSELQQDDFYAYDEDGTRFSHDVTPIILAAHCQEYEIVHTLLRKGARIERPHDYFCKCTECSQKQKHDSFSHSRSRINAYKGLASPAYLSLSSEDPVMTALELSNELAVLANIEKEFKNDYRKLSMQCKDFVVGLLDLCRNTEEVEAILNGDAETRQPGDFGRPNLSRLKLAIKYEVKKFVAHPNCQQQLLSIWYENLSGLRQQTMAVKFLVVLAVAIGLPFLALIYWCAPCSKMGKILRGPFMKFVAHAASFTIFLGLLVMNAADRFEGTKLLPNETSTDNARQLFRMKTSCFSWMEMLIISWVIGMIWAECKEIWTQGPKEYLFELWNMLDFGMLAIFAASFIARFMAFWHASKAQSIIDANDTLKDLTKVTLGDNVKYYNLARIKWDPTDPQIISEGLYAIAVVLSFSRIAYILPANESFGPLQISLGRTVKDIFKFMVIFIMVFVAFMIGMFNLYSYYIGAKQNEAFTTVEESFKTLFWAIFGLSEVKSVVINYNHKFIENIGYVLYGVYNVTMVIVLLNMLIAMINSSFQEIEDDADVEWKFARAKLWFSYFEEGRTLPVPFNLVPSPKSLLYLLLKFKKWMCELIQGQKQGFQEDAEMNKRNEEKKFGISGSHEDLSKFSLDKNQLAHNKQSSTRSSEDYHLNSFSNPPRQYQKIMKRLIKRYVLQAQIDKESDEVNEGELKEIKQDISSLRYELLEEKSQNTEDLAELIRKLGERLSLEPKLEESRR
TRPC4 agonist: activators of mouse TRPC4 channel | B-score at 10 µM | HEK293 TRPC4beta/mu-opioid, Fluo4 calcium fluorescence; stronger effect = higher value | Q9QUQ5 | hit rate 0.49% among 310,000;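 active = B-score above 5 SD of library B-scores, and initial fluorescence ratio not above library mean plus 5 SD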;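 note: positive B-score marks a calcium rise read as TRPC4 activation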
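Assay system: HEK293 cells stably co-expressing mouse TRPC4beta and mu-opioid receptor / Timing: Fluo4 dye loading 45 min at room temperature, 110 s recording / Signal: Fluo4 calcium-sensitive dye fluorescence, kinetic, 1 Hz baseline / Read-out: integrated baseline-normalised fluorescence ratio, converted to per-well B score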
TRPC6 act: activates the mouse TRPC6 cation channel; hit rate 0.13% among 310,000; Q61143; AID 2550; B-score at 10 µM; HEK293-TRPC6 membrane potential dye fluorescence; stronger effect = higher value;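 active = B-score of the integrated fluorescence ratio above library mean plus 3 SD, and starting fluorescence ratio within library mean plus 5 SD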;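 note: higher score means more depolarization so channel activation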
TRPC4 inh: inhibitors of mouse TRPC4 channel; HEK293 TRPC4beta/mu-opioid, DAMGO-evoked Fluo4 calcium flux; stronger effect = lower value; hit rate 0.39% among 300,000; Q9QUQ5; B-score at 10 µM;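 active = B-score over 3 SD under the library average, no early fluorescence shift, positive overall ratio signal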
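material = TRPC4beta/mu-opioid receptor HEK293 cell line | probe or stimulus = sequential submaximal and maximal DAMGO stimulation | compound dosing = one concentration per compound | measured by = Fluo4 Ca2+ flux fluorescence | evaluation = integrated fluorescence ratio relative to baseline, converted to per-well B score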
TRPC4 sel inh 2: second check of whether TRPC6 inhibitors also affect mouse TRPC4; shares compounds with TRPC6 inhibitor; HEK293 TRPC4/MOR, membrane potential dye fluorescence; channel activated by saturating DAMGO dose; inhibition, % at 10 µM; hit rate 42% among 920; AID 2776;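 active = compounds whose fluorescence signal differed from control wells by over 3 SD, either direction, in both duplicate plates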
TRPC4 spec: tests whether TRPC6 inhibitors also affect mouse TRPC4 | shares compounds with TRPC6 inhibitor | HEK293 TRPC4/mu-opioid, membrane potential fluorescence | activity change, negative = inhibition, % at 10 µM | hit rate 61% among 920;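 active = rise or fall in signal beyond 3 SD of buffer-only wells in both replicate plates, either sign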;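 note: integrated kinetic ratio of fluorescence range over baseline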
HEK293 MPD ctr 2-1: second check of TRPC6 inhibitor effects in parental HEK293 cells | AID 2779 | hit rate 31% among 920 | parental HEK293 membrane potential dye fluorescence; maximal acetylcholine challenge after compound addition | shares compounds with TRPC6 inhibitor | signal change vs control, % at 10 µM;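 active = membrane potential signal moving either way by over 3 SD of the maximum-effect control, in both duplicate plates, meaning non-specific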
HEK293 MPD ctr-1: checks TRPC6 inhibitor effects in parental HEK293 cells; hit rate 60% among 920; membrane potential signal change, % at 10 µM; shares compounds with TRPC6 inhibitor; parental HEK293 membrane potential dye fluorescence; AID 2780;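 active = membrane potential signal shifting up or down by more than 3 SD of buffer-only wells, on both duplicate plates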
HEK293 MPD ctr-2: checks TRPC6 modulator effects in parental HEK293 cells; shares compounds with TRPC6 inhibitor; hit rate 51% among 2,400; membrane potential dye fluorescence; AID 488924; membrane potential signal change, % at 10 µM;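 active = membrane potential signal moves up or down beyond 5 SD from buffer-only wells, on both duplicate plates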
HEK293 MPD ctr 2-2: second counter-screen for TRPC6 modulators: effect in parental HEK293 cells; shares compounds with TRPC6 inhibitor; membrane potential dye fluorescence; after compound, maximal acetylcholine stimulation; inhibition, % at 10 µM; hit rate 14% among 2,400; AID 488926;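 active = membrane potential signal drops by more than 5 SD from the mean control signal, in both duplicate plates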
TRPC4/MOR mod: selectivity of TRPC6 modulators against mouse TRPC4. hit rate 69% among 2,400. AID 488927. HEK293 TRPC4/mu-opioid, membrane potential fluorescence. shares compounds with TRPC6 inhibitor. percent change from control (negative = decrease, positive = increase), % at 10 µM;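 active = membrane potential signal moved up or down beyond 5 SD of buffer control wells, in both duplicate plates, actives on both sides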
TRPC4 ctr inh 2: second check of whether TRPC6 modulators also affect mouse TRPC4. shares compounds with TRPC6 inhibitor. hit rate 55% among 2,400. inhibition, % at 10 µM. AID 488928. HEK293 TRPC4/mu-opioid, membrane potential dye fluorescence; stimulated with maximal-effect DAMGO;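 active = drop in membrane potential signal beyond 5 SD of the control wells in both duplicate plates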;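 note: TRPC4 counter screen for TRPC6 hits run under conditions tuned for TRPC6 not TRPC4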
TRPC6 block conf: mouse TRPC6 inhibitor confirmation | shares compounds with TRPC6 inhibitor | HEK293-TRPC6, membrane potential dye, ACh-evoked depolarization | inhibition, % at 10 µM | hit rate 43% among 3,300 | AID 488960;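 active = fluorescence ratio falls more than 5 SD below the full-stimulation control mean, in both duplicate runs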;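 note: integrated fluorescence ratio of peak minus minimum over baseline after agonist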
TRPC6 act confirm: confirmation of mouse TRPC6 activators; AID 488961; shares compounds with TRPC6 inhibitor; hit rate 11% among 2,800; HEK293-TRPC6 membrane potential dye fluorescence, FDSS; activation, % at 10 µM;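 active = ratio signal rise beyond 5 SD above unstimulated control wells' mean, seen in both duplicate runs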
Hits are given with their value; ! = not confirmed by another sample. An excerpt weighted towards active compounds, which were near 2.3% of everything screened.

What do the screens show for `Nc1ccc2oc3ccccc3c2c1`?
TRPC4 potent: inactive; TRPC6 inhibitor: inactive; TRPC4 agonist: inactive; TRPC6 act: inactive; TRPC4 inh: inactive

What do the screens show for `Cc1cc(NCCN(C)C)n2nc(-c3cccs3)cc2n1`?
TRPC4 potent: inactive; TRPC6 inhibitor: -6.8; TRPC4 agonist: inactive; TRPC6 act: inactive; TRPC4 inh: inactive; HEK293 MPD ctr-2: -272%; HEK293 MPD ctr 2-2: inactive; TRPC4/MOR mod: -52%; TRPC4 ctr inh 2: 48%; TRPC6 block conf: inactive; TRPC6 act confirm: inactive

Results for O=C(NC(=S)NNC(=O)c1ccc(Cl)cc1Cl)c1cccnc1 ?
TRPC4 potent: inactive; TRPC6 inhibitor: inactive; TRPC4 agonist: inactive; TRPC6 act: inactive; TRPC4 inh: inactive

How did O=C(NCC1CCCO1)[C@@H]1CSC2c3ccccc3C(=O)N21 (stereo not given in full) do in these assays?
TRPC4 potent: inactive; TRPC6 inhibitor: -5.4; TRPC4 agonist: inactive; TRPC6 act: inactive; TRPC4 inh: inactive; HEK293 MPD ctr-2: inactive; HEK293 MPD ctr 2-2: inactive; TRPC4/MOR mod: inactive; TRPC4 ctr inh 2: inactive; TRPC6 block conf: inactive; TRPC6 act confirm: inactive

How did Cc1cccn2c(=O)c3cc(C(=O)NCC4CCCO4)c(=N)n(CCN4CCOCC4)c3nc12 (stereo not given) do in these assays?
TRPC4 potent: inactive; TRPC6 inhibitor: inactive; TRPC4 agonist: inactive; TRPC6 act: inactive; TRPC4 inh: inactive

What do the screens show for `COc1cccc(NC(=O)c2cc(-c3ccc(OC)cc3OC)nc3ccccc23)c1`?
TRPC4 potent: inactive; TRPC6 inhibitor: -5.1; TRPC4 agonist: inactive; TRPC6 act: inactive; TRPC4 inh: inactive; HEK293 MPD ctr-2: active; HEK293 MPD ctr 2-2: 73%; TRPC4/MOR mod: -94%; TRPC4 ctr inh 2: 66%; TRPC6 block conf: 54%; TRPC6 act confirm: inactive

What do the screens show for `Cc1c(C)n(CCN(C)C)c2ccc(C(=O)OCCN(C)C)cc12`?
TRPC4 potent: inactive; TRPC6 inhibitor: -7.08; TRPC4 agonist: inactive; TRPC6 act: inactive; TRPC4 inh: inactive; HEK293 MPD ctr-2: -153.0%; HEK293 MPD ctr 2-2: inactive; TRPC4/MOR mod: -31.5%; TRPC4 ctr inh 2: 75.0%; TRPC6 block conf: 56.5%; TRPC6 act confirm: inactive

How did CC(=O)NC(CC(=O)Nc1nc(C)cs1)c1ccccc1 (stereo not given) do in these assays?
TRPC4 potent: inactive; TRPC6 inhibitor: inactive; TRPC4 agonist: inactive; TRPC6 act: inactive; TRPC4 inh: inactive

Results for Cc1ccc(-c2nnn(CC(=O)N3CCN(c4ccccc4)CC3)n2)o1 ?
TRPC4 potent: inactive; TRPC6 inhibitor: -5.3; TRPC4 agonist: inactive; TRPC6 act: inactive; TRPC4 inh: inactive; HEK293 MPD ctr-2: inactive; HEK293 MPD ctr 2-2: inactive; TRPC4/MOR mod: inactive; TRPC4 ctr inh 2: inactive; TRPC6 block conf: inactive; TRPC6 act confirm: inactive

Results for N#C/C(=N\Nc1cccc([N+](=O)[O-])c1)C(=O)c1ccc(Br)cc1 ?
TRPC4 potent: inactive; TRPC6 inhibitor: -7.3; TRPC4 agonist: inactive; TRPC6 act: inactive; TRPC4 inh: -6; TRPC4 sel inh 2: 53%; TRPC4 spec: inactive; HEK293 MPD ctr 2-1: inactive; HEK293 MPD ctr-1: -156%; TRPC6 block conf: 79%; TRPC6 act confirm: inactive

What do the screens show for `CCC(C)N(CCNC(=O)CC1Oc2ccccc2NC1=O)C1CCCCC1` (stereo not given)?
TRPC4 potent: inactive; TRPC6 inhibitor: -8; TRPC4 agonist: inactive; TRPC6 act: inactive; TRPC4 inh: inactive; TRPC4 sel inh 2: inactive; TRPC4 spec: 19%; HEK293 MPD ctr 2-1: inactive; HEK293 MPD ctr-1: 11%; TRPC6 block conf: 60%

Results for CC(=O)N(C)c1ccc(NC(=O)CCN2C(=O)c3ccccc3C2=O)cc1 ?
TRPC4 potent: inactive; TRPC6 inhibitor: inactive; TRPC4 agonist: inactive; TRPC6 act: inactive; TRPC4 inh: inactive

Results for CCCCCC(=O)NC(=S)Nc1ccc2oc(=O)ccc2c1 ?
TRPC4 potent: inactive; TRPC6 inhibitor: -6.4; TRPC4 agonist: inactive; TRPC6 act: inactive; TRPC4 inh: inactive; HEK293 MPD ctr-2: inactive; HEK293 MPD ctr 2-2: inactive; TRPC4/MOR mod: -14%; TRPC4 ctr inh 2: inactive; TRPC6 block conf: inactive; TRPC6 act confirm: inactive

Results for Cc1cc(-c2ccc(/C=N/n3cnnc3)o2)c(C)c([N+](=O)[O-])c1 ?
TRPC4 potent: inactive; TRPC6 inhibitor: -5.98; TRPC4 agonist: inactive; TRPC6 act: inactive; TRPC4 inh: inactive; HEK293 MPD ctr-2: -221.0%; HEK293 MPD ctr 2-2: 71.0%; TRPC4/MOR mod: -44.0%; TRPC4 ctr inh 2: 57.5%; TRPC6 block conf: 48.0%; TRPC6 act confirm: inactive

What do the screens show for `O=C(NCCS(=O)(=O)N1CCN(c2cccc(Cl)c2)CC1)c1cc(=O)c2ccccc2o1`?
TRPC4 potent: inactive; TRPC6 inhibitor: inactive; TRPC4 agonist: inactive; TRPC6 act: inactive; TRPC4 inh: inactive

What do the screens show for `Cc1nc2ccccc2n1CCCOc1ccccc1`?
TRPC4 potent: inactive; TRPC6 inhibitor: inactive; TRPC4 agonist: inactive; TRPC6 act: inactive; TRPC4 inh: inactive
